Measurements reported in ChEMBL document CHEMBL3352516, “Synthesis and biological evaluation of largazole analogues with modified surface recognition cap groups” (2014).
Active and inactive are the calls of the source. The rule behind the calls is not given here.

Legend:
[1] = target: T1, Protein deacetylase HDAC6 (Homo sapiens) (UniProt Q9UBN7); assay: Inhibition of human HDAC6 (unknown origin) at 0.01 to 5 uM using Fluor de Lys substrate fluorimetric assay
T1 sequence (whole entry): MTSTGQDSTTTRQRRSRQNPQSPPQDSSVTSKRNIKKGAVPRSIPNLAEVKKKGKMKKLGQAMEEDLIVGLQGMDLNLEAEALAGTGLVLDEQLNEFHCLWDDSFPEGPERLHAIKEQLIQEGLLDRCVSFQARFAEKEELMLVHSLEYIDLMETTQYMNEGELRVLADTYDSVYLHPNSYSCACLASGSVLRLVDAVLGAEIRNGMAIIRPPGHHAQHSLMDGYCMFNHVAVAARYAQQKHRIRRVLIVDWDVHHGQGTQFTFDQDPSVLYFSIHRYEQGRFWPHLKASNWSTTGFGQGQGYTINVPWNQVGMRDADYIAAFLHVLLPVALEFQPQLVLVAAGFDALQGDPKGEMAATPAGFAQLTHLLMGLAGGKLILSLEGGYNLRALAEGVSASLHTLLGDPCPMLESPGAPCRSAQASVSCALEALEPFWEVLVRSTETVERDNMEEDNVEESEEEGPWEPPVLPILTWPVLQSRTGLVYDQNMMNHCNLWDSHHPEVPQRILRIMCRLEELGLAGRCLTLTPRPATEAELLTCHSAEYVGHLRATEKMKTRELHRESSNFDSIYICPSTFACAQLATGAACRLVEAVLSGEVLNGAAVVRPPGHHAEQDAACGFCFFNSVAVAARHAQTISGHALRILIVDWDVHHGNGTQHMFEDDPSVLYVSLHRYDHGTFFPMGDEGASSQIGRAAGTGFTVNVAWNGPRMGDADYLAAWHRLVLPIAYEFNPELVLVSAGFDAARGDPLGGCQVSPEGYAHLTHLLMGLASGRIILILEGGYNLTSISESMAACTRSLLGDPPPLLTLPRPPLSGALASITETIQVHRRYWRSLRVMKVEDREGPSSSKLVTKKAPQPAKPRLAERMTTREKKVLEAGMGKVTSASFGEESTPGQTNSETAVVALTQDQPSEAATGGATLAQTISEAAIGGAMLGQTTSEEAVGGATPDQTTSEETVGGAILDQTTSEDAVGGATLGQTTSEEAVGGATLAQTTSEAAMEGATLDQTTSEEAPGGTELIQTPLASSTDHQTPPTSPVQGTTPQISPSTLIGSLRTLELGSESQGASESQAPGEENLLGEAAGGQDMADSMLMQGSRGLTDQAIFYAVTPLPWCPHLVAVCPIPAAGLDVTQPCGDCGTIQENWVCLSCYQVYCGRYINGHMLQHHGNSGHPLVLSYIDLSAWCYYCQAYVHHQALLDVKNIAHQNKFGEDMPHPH
Outline: (§1)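 Recombinant HDAC6 incubated 1 h with inhibitor (0–5 μM) and class II-specific Fluor de Lys substrate, then developer added and fluorescence read. Compound with substrate and developer but no enzyme served as interference control. Three experiments, each in triplicate.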

[2] = target: Histone deacetylase 1 (Homo sapiens) (UniProt Q13547); assay: Inhibition of human HDAC1 (unknown origin) at 0.01 to 1 uM using Fluor de Lys substrate fluorimetric assay
Chain of Histone deacetylase 1 (Homo sapiens) (Q13547 whole entry): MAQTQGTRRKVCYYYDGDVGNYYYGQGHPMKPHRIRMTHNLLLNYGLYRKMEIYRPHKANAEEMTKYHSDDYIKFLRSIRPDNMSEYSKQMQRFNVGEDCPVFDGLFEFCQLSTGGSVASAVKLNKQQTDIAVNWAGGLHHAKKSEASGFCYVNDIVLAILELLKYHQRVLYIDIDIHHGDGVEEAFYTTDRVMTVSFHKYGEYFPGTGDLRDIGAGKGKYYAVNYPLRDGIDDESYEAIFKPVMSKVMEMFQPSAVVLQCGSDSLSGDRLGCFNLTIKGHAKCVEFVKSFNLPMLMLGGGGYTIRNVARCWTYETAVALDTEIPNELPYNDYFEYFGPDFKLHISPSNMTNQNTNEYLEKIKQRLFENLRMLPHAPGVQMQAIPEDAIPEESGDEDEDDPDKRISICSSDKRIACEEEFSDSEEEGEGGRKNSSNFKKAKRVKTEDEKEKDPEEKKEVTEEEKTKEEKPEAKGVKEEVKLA

[3] = target: T2, Histone deacetylase (Homo sapiens) (UniProt Q13547+O15379+Q9UBN7+Q92769+Q9UQL6+Q8WUI4+Q9BY41+Q96DB2+P56524+Q9UKV0+Q969S8); assay: Inhibition of human HDAC in human HCT116 cells assessed as global histone H3 lysine-9 acetylation levels at 0.01 to 1 uM after 24 hrs by Western blotting method; assay type: cell-based; conditions: HCT-116
Outline: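 HCT116 cells treated 24 h with 10 nM, 100 nM or 1 μM compound, or DMSO. Western blot probed with anti-acetyl-H3 primary antibody and β-actin as loading control. Detection by dye-conjugated secondary antibodies on an infrared scanner.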

[4] = target: Histone deacetylase 1 (Homo sapiens) (UniProt Q13547); assay: Inhibition of human HDAC1 (unknown origin) at 0.1 uM using Fluor de Lys substrate fluorimetric assay
Outline: (§2)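 Recombinant HDAC1 incubated 1 h with inhibitor (0–1 μM) and class I-specific Fluor de Lys substrate, then developer added and fluorescence read. Compound with substrate and developer but no enzyme served as interference control. Three experiments, each in triplicate.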

[5] = target: Histone deacetylase 1 (Homo sapiens) (UniProt Q13547); assay: Inhibition of human HDAC1 (unknown origin) at 1 uM using Fluor de Lys substrate fluorimetric assay; outline: as §2
[6] = target: T1, Protein deacetylase HDAC6 (Homo sapiens); assay: Inhibition of human HDAC6 (unknown origin) at 5 uM using Fluor de Lys substrate fluorimetric assay
Outline: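 Recombinant HDAC6 from a fluorimetric kit, with a substrate specific for class II activity. Enzyme, inhibitor (0–5 μM) and Fluor de Lys substrate incubated 1 h, then developer added before the fluorescence read. Compound-only controls without enzyme, with substrate and developer, checked for signal interference. Three independent experiments, each in triplicate.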

[7] = Growth inhibition of human HCT116 cells after 96 hrs by MTS assay; assay type: functional; conditions: HCT-116, 96 h
Outline: (§3)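 HCT116 colorectal cells seeded at 3×10⁴ cells/well in quadruplicate, attached overnight, then medium replaced with compound-containing medium; 96 h at 37 °C, 5% CO₂. CellTiter 96 One Solution MTS added, 1.5 h at 37 °C, absorbance at 490 nm. Two experiments, each with 4 replicates, mean with SEM; GI50 taken from growth curves.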

HCT-116 [8] = assay: Inhibition of cell proliferation of human HCT116 cells at […] after 96 hrs by MTS assay; assay type: functional, cell-based
Outline: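 HCT116 colorectal cells seeded at 3×10⁴ cells/well in quadruplicate, left to attach overnight, then given fresh medium with compound for 96 h at 37 °C, 5% CO₂. MTS reagent added for 1.5 h, absorbance read at 490 nm. Mean of two experiments, each with 4 replicates.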

[9] = target: T1, Protein deacetylase HDAC6 (Homo sapiens); assay: Inhibition of human HDAC6 (unknown origin) at 1 uM using Fluor de Lys substrate fluorimetric assay; outline: as §1
[10] = target: T2, Histone deacetylase (Homo sapiens); conditions: HCT-116, 1 uM
HCT-116 [11] = assay: Growth inhibition of human HCT116 cells at 5 uM after 96 hrs by MTS assay; assay type: functional, cell-based; outline: as §3

In the case of CCCCCCCC(=O)SCC/C=C/[C@@H]1CC(=O)NCc2nc(cs2)C2=N[C@@](C)(CS2)C(=O)N[C@@H](C(C)C)C(=O)O1, the inhibition [1] was “Active”, the inhibition [2] was “Active” and the inhibition [3] was “Active”. For the same compound, the inhibition [4] was 15%, the inhibition [5] was over 90% and the inhibition [6] was 75%.
For CCCCCCCC(=O)SCC/C=C/[C@@H]1CC(=O)NCc2nc(cs2)C2=N[C@@](C)(CS2)C(=O)N[C@@H](Cc2cccc3ccccc23)C(=O)O1, the GI50 [7] was 56 nM, the inhibition (HCT-116 [8]) was “inactive” and the inhibition [2] was “Active”. The inhibition [3] was “Active”, the inhibition [9] was 50% and the inhibition [4] was 15%. The inhibition [5] was over 90% and the inhibition [6] was 50%.
With CCCCCCCC(=O)SCC/C=C/[C@@H]1CC(=O)NCc2nc(cs2)C2=N[C@](C)(CS2)C(=O)N[C@@H](C(C)C)C(=O)O1 the inhibition [10] was “Active”, the inhibition [3] was “inactive” and the “growth inhibition (GI)” value (HCT-116 [11]) was “inactive”. It also gave an inhibition [5] of under 15%.
With C=CC[C@@H]1NC(=O)[C@]2(C)CSC(=N2)c2csc(n2)CNC(=O)C[C@@H](/C=C/CCSC(=O)CCCCCCC)OC1=O the GI50 [7] was 10 nM, the inhibition (HCT-116 [8]) was “inactive” and the inhibition [2] was “Active”. The inhibition [3] was “Active”, the inhibition [9] was 50% and the inhibition [4] was “inactive”. For the same compound, the inhibition [5] was over 90% and the inhibition [6] was 55%.
For CCCCCCCC(=O)SCC/C=C/[C@@H]1CC(=O)NCc2nc(cs2)C2=N[C@@](C)(CS2)C(=O)N[C@H](Cc2cccc3ccccc23)C(=O)O1, the inhibition [1] was “inactive”, the inhibition [3] was “inactive” and the “growth inhibition (GI)” value (HCT-116 [11]) was “inactive”. It also gave an inhibition [5] of under 15%.
